Assay results from ChEMBL document CHEMBL3102768, “Synthesis, biological evaluation and SAR of 3-benzoates of ingenol for treatment of actinic keratosis and non-melanoma skin cancer” (Bioorg Med Chem Lett, 2014).

Columns and labels:
[1] = Chemical stability of the compound in aqueous buffer with less than 30% organic solvent assessed as compound recovery at pH 7.4 measured over 16 hrs by HPLC analysis; type: physicochemical; details: read-out: Drug recovery
Procedure, shortened: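 A DMSO stock was diluted into pre-heated (37 °C) aqueous buffer pH 7.4 to ≤30% v/v organic content. The solution was held at 37 °C in the HPLC autosampler and injected within 5 min, then repeatedly over 16 h. Recovery was taken from the decrease in compound peak area, with UV detection normally at 270 nm.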

[2] = Immunostimulatory activity in polymorphonuclear leukocytes (unknown origin) assessed as induction of oxidative burst after 40 mins by fluorescence assay; type: functional, cell-based
Procedure, shortened: (§1)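 PMN were isolated from fresh buffy coats. Cells were incubated 40 min at ambient temperature with titrated compound (top concentration 10 µM) pre-mixed with hydroethidine. Respiratory burst was read as fluorescence at ex 485/em 579 nm. EC50 is the concentration giving 50% of the maximum effect of ingenol 3-angelate; Emax is the maximal response relative to it.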

Keratinocyte [3] = experiment: Induction of proimflammatory activity in human primary epidermal keratinocytes assessed as TNFalpha release after 6 hrs; type: functional, cell-based
Procedure, shortened: (§2)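 Adult log-phase primary epidermal keratinocytes were seeded at 10,000 cells/well. Cells were incubated with titrated compound for 6 h at 37 °C in 5% CO2. Secreted TNFα was measured by Meso Scale 4-spot cytokine plates. EC50 and Emax were referenced to the maximal response of ingenol 3-angelate.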

Keratinocyte [4] = experiment: Induction of proimflammatory activity in human primary epidermal keratinocytes assessed as IL-8 release after 6 hrs; type: functional, cell-based
Procedure, shortened: as §2, with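 “IL8” for “TNFα”, “plates or by HTRF.” for “plates.”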

[5] = molecular target: Protein kinase C delta type (Homo sapiens, UniProt Q05655); experiment: Activation of PKCdelta (unknown origin) after 40 mins
Procedure, shortened: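 In vitro PKCδ phosphorylation of a PKC peptide substrate, with 0.05 mg/mL phosphatidylserine and no diacylglycerol. Compounds were tested as a twelve-point semilog dilution series starting at 10 µM. The reaction was started with ATP and run 40 min at room temperature.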

[6] = Immunostimulatory activity in polymorphonuclear leukocytes (unknown origin) assessed as induction of oxidative burst after 40 mins by fluorescence assay relative to ingenol 3-angelate; type: functional; procedure, shortened: as §1
Keratinocyte [7] = experiment: Induction of proimflammatory activity in human primary epidermal keratinocytes assessed as IL-8 release after 6 hrs relative to ingenol 3-angelate; type: functional
Procedure, shortened: as §2, with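 “IL8” for “TNFα”, “plates or by HTRF.” for “plates.”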

HeLa = experiment: Induction of necrosis in human HeLa cells assessed as remaining metabolic activity after 30 mins by resazurin dye-based assay; type: functional; details: 0.5 h, read-out: LC50 (the source's name)
Procedure, shortened: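 HeLa cells were exposed to increasing concentrations up to 400 µM for 30 min at 37 °C. Metabolic activity was then measured with a resazurin-based dye (PrestoBlue). LC50 is the concentration giving 50% loss of metabolic activity.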

Keratinocyte [8] = experiment: Induction of proimflammatory activity in human primary epidermal keratinocytes assessed as TNFalpha release after 6 hrs relative to ingenol 3-angelate; type: functional; procedure, shortened: as §2

Sequence of Protein kinase C delta type (Q05655 whole entry): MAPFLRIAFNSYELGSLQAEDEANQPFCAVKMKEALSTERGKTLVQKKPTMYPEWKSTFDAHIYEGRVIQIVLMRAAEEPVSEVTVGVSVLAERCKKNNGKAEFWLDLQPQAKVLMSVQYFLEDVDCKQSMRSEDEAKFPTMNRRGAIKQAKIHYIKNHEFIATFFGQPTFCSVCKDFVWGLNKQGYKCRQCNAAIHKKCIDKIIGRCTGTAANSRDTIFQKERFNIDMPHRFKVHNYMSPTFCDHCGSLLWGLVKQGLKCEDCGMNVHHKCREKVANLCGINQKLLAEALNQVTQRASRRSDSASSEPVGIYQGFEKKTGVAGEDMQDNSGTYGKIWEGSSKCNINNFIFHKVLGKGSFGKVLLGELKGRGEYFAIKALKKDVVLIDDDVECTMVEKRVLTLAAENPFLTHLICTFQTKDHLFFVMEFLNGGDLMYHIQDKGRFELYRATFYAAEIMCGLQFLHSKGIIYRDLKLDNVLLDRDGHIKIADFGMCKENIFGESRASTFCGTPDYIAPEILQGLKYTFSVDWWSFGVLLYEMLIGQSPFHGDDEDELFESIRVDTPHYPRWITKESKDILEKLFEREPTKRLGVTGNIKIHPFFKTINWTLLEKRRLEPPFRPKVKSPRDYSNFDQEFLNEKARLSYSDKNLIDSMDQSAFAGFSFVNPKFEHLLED

SMILES	remaining at 16 h [1] [%]	EC50 [2] [nM]	EC50 (Keratinocyte [3]) [nM]	EC50 (Keratinocyte [4]) [nM]	EC50 [5] [nM]	Emax [6] [%]	Emax (Keratinocyte [7]) [%]	CC50 (HeLa) [nM]	Emax (Keratinocyte [8]) [%]
CC1=C[C@]23C(=O)[C@@H](C=C(CO)[C@@H](O)[C@]2(O)[C@H]1OC(=O)c1ccccc1-c1ccccc1)[C@H]1[C@@H](C[C@H]3C)C1(C)C	77	16	1.6	1.5	3.3	105	87	77000	91
CC1=C[C@]23C(=O)[C@@H](C=C(CO)[C@@H](O)[C@]2(O)[C@H]1OC(=O)c1ccccc1Oc1ccccc1)[C@H]1[C@@H](C[C@H]3C)C1(C)C	80	9.4	1.4	1.1	13.1	98	87	83000	86
COc1ccccc1C(=O)O[C@H]1C(C)=C[C@]23C(=O)[C@@H](C=C(CO)[C@@H](O)[C@]12O)[C@H]1[C@@H](C[C@H]3C)C1(C)C	70	6.8	38	42	25.7	107	100	220000	100
CC1=C[C@]23C(=O)[C@@H](C=C(CO)[C@@H](O)[C@]2(O)[C@H]1OC(=O)c1c(C)cccc1O)[C@H]1[C@@H](C[C@H]3C)C1(C)C	> 95	9.4	98	71	13.4	125	105	199000	156
COc1cccc(OC)c1C(=O)O[C@H]1C(C)=C[C@]23C(=O)[C@@H](C=C(CO)[C@@H](O)[C@]12O)[C@H]1[C@@H](C[C@H]3C)C1(C)C	> 95	84	57	44	156	116	107	400000	113
CC1=C[C@]23C(=O)[C@@H](C=C(CO)[C@@H](O)[C@]2(O)[C@H]1OC(=O)c1c(C)cccc1N)[C@H]1[C@@H](C[C@H]3C)C1(C)C	> 95	8.6	12	8.2	8	117	118	146000	108
CC1=C[C@]23C(=O)[C@@H](C=C(CO)[C@@H](O)[C@]2(O)[C@H]1OC(=O)c1c(C)cccc1C)[C@H]1[C@@H](C[C@H]3C)C1(C)C	> 95	13	83	62	10.8	123	66	97000	61
CC1=C[C@]23C(=O)[C@@H](C=C(CO)[C@@H](O)[C@]2(O)[C@H]1OC(=O)c1ccccc1Nc1ccccc1)[C@H]1[C@@H](C[C@H]3C)C1(C)C	58	11	5	3.7	4.2	129	103	307000	120
